From ChEMBL document CHEMBL1128374, “Preparation and in vitro activities of ethers of [D-serine]8-cyclosporin” (J Med Chem, 1995) come the findings set out here.

Converted amounts (≈) assume the structure as drawn.

Common to all, as to assay type: functional
For assay [1], the species on record is Mus musculus. As to the kind of experiment: In vitro inhibition of interleukin-2 (IL-2) production induced by stimulating lymphocytes derived from mouse spleens with the […]. To be noted: Spleen. The method, boiled down: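 Compounds added with concanavalin A to the primary culture; supernatants collected at 48 h. IL-2 content measured by growth of IL-2-dependent CTLL cells, read as tritiated thymidine incorporation after 48 h. IC50 determined, with cyclosporin A run in parallel.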

For assay [2], the species on record is Mus musculus. Put plainly: In vitro efficacy on humoral immune response by Mishell-Dutton assay (MD). In a few lines:
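Spleen lymphocytes from female OF1 mice (ca. 10 x 10^6) cultured 3 days with sheep erythrocytes (ca. 30 x 10^6) and test compound. Cells then plated on agar with fresh erythrocytes; plaques form by complement lysis. Read-out is the count of antibody-producing plaque-forming cells. Cyclosporin A run in parallel.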

The species entered for assay [3] is Mus musculus. As to the kind of experiment: In vitro efficacy to suppress lymphocyte proliferation as measured by the incorporation of a labeled precursor ([3H]- thymidine) into DNA in Mixed Lymphocyte reaction (MLR). The method, boiled down:
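Cells from spleens of female CBA mice aged 8–10 weeks (ca. 5 x 10^5). Compounds made up at 20 mg/mL in 9:1 (v/v) ethanol/Tween 80, then diluted in saline before adding to medium. Four concentrations per compound across 1.8–1000 ng/mL, in triplicate cultures. IC50 is the calculated concentration giving 50% inhibition of proliferation. Cyclosporin A run in parallel as control.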

For `C/C=C/C[C@@H](C)[C@@H](O)[C@H]1C(=O)N[C@@H](CC)C(=O)N(C)CC(=O)N(C)[C@@H](CC(C)C)C(=O)N[C@@H](C(C)C)C(=O)N(C)[C@@H](CC(C)C)C(=O)N[C@@H](C)C(=O)N[C@H](COCCNS(=O)(=O)c2cccc3c(N(C)C)cccc23)C(=O)N(C)[C@@H](CC(C)C)C(=O)N(C)[C@@H](CC(C)C)C(=O)N(C)[C@@H](C(C)C)C(=O)N1C`, the results for the IC50 in the assay filed under Mus musculus [1], in the assay listed under Mus musculus [2] and in the assay filed under Mus musculus [3] were 0.057 µg/mL (≈ 0.0381 µM), 0.048 µg/mL (≈ 0.0321 µM) and 0.11 µg/mL (≈ 0.0736 µM), respectively.

Regarding `C=C(COC[C@H]1NC(=O)[C@H](C)NC(=O)[C@H](CC(C)C)N(C)C(=O)[C@H](C(C)C)NC(=O)[C@H](CC(C)C)N(C)C(=O)CN(C)C(=O)[C@H](CC)NC(=O)[C@H]([C@H](O)[C@H](C)C/C=C/C)N(C)C(=O)[C@H](C(C)C)N(C)C(=O)[C@H](CC(C)C)N(C)C(=O)[C@H](CC(C)C)N(C)C1=O)C(=O)OC`, the IC50 in the assay listed under Mus musculus [1] amounted to 0.1 µg/mL (≈ 0.0759 µM); in the assay listed under Mus musculus [2] it was 0.016 µg/mL (≈ 0.0122 µM); in the assay listed under Mus musculus [3] it was 0.04 µg/mL (≈ 0.0304 µM).

Regarding `C/C=C/C[C@@H](C)[C@@H](O)[C@H]1C(=O)N[C@@H](CC)C(=O)N(C)CC(=O)N(C)[C@@H](CC(C)C)C(=O)N[C@@H](C(C)C)C(=O)N(C)[C@@H](CC(C)C)C(=O)N[C@@H](C)C(=O)N[C@H](COCCC2OCCO2)C(=O)N(C)[C@@H](CC(C)C)C(=O)N(C)[C@@H](CC(C)C)C(=O)N(C)[C@@H](C(C)C)C(=O)N1C`, the IC50 was determined as 0.086 µg/mL (≈ 0.0652 µM) in the assay listed under Mus musculus [1], 0.105 µg/mL (≈ 0.0796 µM) in the assay filed under Mus musculus [2] and 0.117 µg/mL (≈ 0.0887 µM) in the assay listed under Mus musculus [3].

On to `C/C=C/C[C@@H](C)[C@@H](O)[C@H]1C(=O)N[C@@H](CC)C(=O)N(C)CC(=O)N(C)[C@@H](CC(C)C)C(=O)N[C@@H](C(C)C)C(=O)N(C)[C@@H](CC(C)C)C(=O)N[C@@H](C)C(=O)N[C@H](COCCOC(C)=O)C(=O)N(C)[C@@H](CC(C)C)C(=O)N(C)[C@@H](CC(C)C)C(=O)N(C)[C@@H](C(C)C)C(=O)N1C`, for which the IC50 was found to be 0.012 µg/mL (≈ 0.0092 µM) in the assay filed under Mus musculus [1], 0.028 µg/mL (≈ 0.0215 µM) in the assay filed under Mus musculus [2] and 0.018 µg/mL (≈ 0.0138 µM) in the assay listed under Mus musculus [3].

As to `C=C(CCl)COC[C@H]1NC(=O)[C@H](C)NC(=O)[C@H](CC(C)C)N(C)C(=O)[C@H](C(C)C)NC(=O)[C@H](CC(C)C)N(C)C(=O)CN(C)C(=O)[C@H](CC)NC(=O)[C@H]([C@H](O)[C@H](C)C/C=C/C)N(C)C(=O)[C@H](C(C)C)N(C)C(=O)[C@H](CC(C)C)N(C)C(=O)[C@H](CC(C)C)N(C)C1=O`, the results for the IC50 in the assay filed under Mus musculus [1], in the assay listed under Mus musculus [2] and in the assay filed under Mus musculus [3] were over 0.1 µg/mL, 0.23 µg/mL (≈ 0.176 µM) and 0.27 µg/mL (≈ 0.207 µM), respectively.

Take `C/C=C/C[C@@H](C)[C@@H](O)[C@H]1C(=O)N[C@@H](CC)C(=O)N(C)CC(=O)N(C)[C@@H](CC(C)C)C(=O)N[C@@H](C(C)C)C(=O)N(C)[C@@H](CC(C)C)C(=O)N[C@@H](C)C(=O)N[C@H](COCCN)C(=O)N(C)[C@@H](CC(C)C)C(=O)N(C)[C@@H](CC(C)C)C(=O)N(C)[C@@H](C(C)C)C(=O)N1C`: the figures for the IC50 in the assay listed under Mus musculus [1], in the assay filed under Mus musculus [2] and in the assay listed under Mus musculus [3] were 0.38 µg/mL (≈ 0.301 µM), 0.095 µg/mL (≈ 0.0753 µM) and 0.22 µg/mL (≈ 0.174 µM), respectively.

As for `C#CCOC[C@H]1NC(=O)[C@H](C)NC(=O)[C@H](CC(C)C)N(C)C(=O)[C@H](C(C)C)NC(=O)[C@H](CC(C)C)N(C)C(=O)CN(C)C(=O)[C@H](CC)NC(=O)[C@H]([C@H](O)[C@H](C)C/C=C/C)N(C)C(=O)[C@H](C(C)C)N(C)C(=O)[C@H](CC(C)C)N(C)C(=O)[C@H](CC(C)C)N(C)C1=O`, the values for the concentration for half-maximal inhibition (IC50) in the assay filed under Mus musculus [1], in the assay filed under Mus musculus [2] and in the assay listed under Mus musculus [3] were 0.09 µg/mL (≈ 0.0716 µM), 0.036 µg/mL (≈ 0.0286 µM) and 0.072 µg/mL (≈ 0.0573 µM), respectively.

As to `C=C(COC[C@H]1NC(=O)[C@H](C)NC(=O)[C@H](CC(C)C)N(C)C(=O)[C@H](C(C)C)NC(=O)[C@H](CC(C)C)N(C)C(=O)CN(C)C(=O)[C@H](CC)NC(=O)[C@H]([C@H](O)[C@H](C)C/C=C/C)N(C)C(=O)[C@H](C(C)C)N(C)C(=O)[C@H](CC(C)C)N(C)C(=O)[C@H](CC(C)C)N(C)C1=O)CO[Si](C)(C)C(C)(C)C`, the IC50 is over 1 µg/mL in the assay filed under Mus musculus [1], over 1 µg/mL in the assay listed under Mus musculus [2] and 0.45 µg/mL (≈ 0.321 µM) in the assay filed under Mus musculus [3].

A word on the IC50: it is the midpoint of a concentration-inhibition curve. Read a low IC50 as greater potency in that assay.
